Each structure is given as a SMILES string.

Consider 71 molecules from ChEMBL document CHEMBL4513216, “Probing the Open Global Health Chemical Diversity Library for Multistage-Active Starting Points for Next-Generation Antimalarials” (ACS Infect Dis, 2020).

This series in a line: Toxicity liver stage against HepG2, at 10uM. The format is cell-based. As to conditions: human, HepG2-A16-CD81EGFP cells; read-out: INHIBITION
Set-up: test concentration 10 uM, cell line HepG2-A16-CD81EGFP. In outline: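 Uninfected HepG2-A16-CD81EGFP cells, 3 × 10^3 per well, 1536-well, plated on prespotted compound at 10 μM final, parasite-free screening media added to match infected plates; puromycin 10 μM positive, DMSO 0.5% negative; run in parallel with 48 h PbLuc assay at 37 °C, 5% CO2; viability by CellTiter-Glo luminescence, normalized to controls.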
Regarding `CCc1[nH]ncc1C(=O)N1CCCN(Cc2nccn2C(C)C)CC1`, the cytotoxicity at 10 µM was -8.92%. To `Cc1nc(CN2C[C@@H]3CN(C(=O)c4cnccn4)C[C@@H]3C2=O)cs1` belongs -74.5%; to `CC1(C)CN(Cc2nnc(-c3cccnc3)o2)CC[C@]1(C)O`, -10.2%; to `CN(C)S(=O)(=O)N1CC[C@]2(C[C@@H](OCc3ccccn3)CO2)C1`, 10.1%. As for `CCc1ncc(CN2CCN(CCOC)CC2)cn1`, the cytotoxicity at 10 µM is -21.7%.

Regarding `O=C(c1cc(Cl)ccc1OC1CCN(C2CCCC2)CC1)N1CCCO1`, the cytotoxicity at 10 µM was -2.54%.

As for `Cn1cnc(S(=O)(=O)NCC2(O)CCc3ccccc32)c1` (stereo unspecified), the cytotoxicity at 10 µM was found to be 11.6%. Take `CCCN(CCO)C(=O)c1cc(COc2ccc3c(c2)CCCC3)on1`: the cytotoxicity at 10 µM was -159%. On to `Oc1cc(-c2nccs2)nc(C2CCN(Cc3cccs3)CC2)n1`, for which the cytotoxicity at 10 µM is 16.7%.

In the case of `CN(C)C(=O)N1CCc2c(CNc3ncccn3)cncc2C1`, the cytotoxicity at 10 µM was -3.55%. To `COC(=O)c1cccc(S(=O)(=O)NC(=O)c2cccc(OC)c2OC)c1` belongs 12.2%.

Consider `Cc1n[nH]c(C)c1S(=O)(=O)N1CCC(Oc2ccccc2F)CC1`, for which the cytotoxicity at 10 µM amounted to 1.22%. `CC(C)n1[nH]c(=O)c2c1NC(=O)CC2c1cccc(OC(F)F)c1` (stereo unspecified): the cytotoxicity at 10 µM came out at 16%. For the molecule `OCCn1nccc1C1CCN(CCOc2ccc(Cl)cc2)CC1`, the cytotoxicity at 10 µM is -4.68%. Regarding `Cc1ccc(OCC2CCCN(C(=O)c3csc(CN(C)C)n3)C2)cc1` (stereo unspecified), the cytotoxicity at 10 µM was -3.16%. As for `CCn1cnnc1C1CCN(C(=O)CCCOc2ccccc2)CC1`, the cytotoxicity at 10 µM was 0.927%. Turning to `CCCS(=O)(=O)N1CCC(Nc2c(F)cc(C#N)cc2F)CC1`, the cytotoxicity at 10 µM was found to be 1.34%.

Regarding `Cc1cc(CN(C)C(=O)C(c2ccccc2C)N(C)C)on1` (stereo unspecified), the cytotoxicity at 10 µM was determined as 3.65%. To `CNS(=O)(=O)CC(=O)N(Cc1ccsc1)c1ccccc1` belongs -2.4%. `CN(C1CCN(C(=O)NCCc2ccc(F)cc2F)CC1)S(C)(=O)=O`: the cytotoxicity at 10 µM worked out at 12.3%. To `CCc1nc(CN(C)C(=O)NCc2cccc(NC(C)=O)c2)cs1` belongs -3.71%; to `CCc1nc(C2CCCN2C(=O)c2ncoc2CC)no1` (stereo unspecified), -12.8%; to `O=C(CCS(=O)(=O)C1CCCC1)N1CCCC1c1ccsc1` (stereo unspecified), 1.06%. To `O=C(NCCCSc1ccc(F)cc1)C1CCc2cn[nH]c2C1` (stereo unspecified) belongs -3.65%; to `CN(Cc1cnn(C)c1)C(=O)C1COc2ccccc2C1` (stereo unspecified), 0.583%.

For `O=C(c1ccc(-c2ccccc2)[nH]c1=O)N1CCCn2ncnc21`, the cytotoxicity at 10 µM amounted to 1.46%. To `O=C(CC1CC1)N1Cc2nccn2CC(CN2CCCC2)C1` (stereo unspecified) belongs -67.7%. For `NC(=O)C(NCc1nn(-c2ccccc2)c2c1CCC2)c1ccccc1` (stereo unspecified), the cytotoxicity at 10 µM is -5.86%. Turning to `CN(c1ncc(C(N)=O)cc1Cl)C1CCC(c2ccccc2)CC1` (stereo unspecified), the cytotoxicity at 10 µM amounted to 38.8%. `Cc1cc(NCc2cccnc2)n2nc(C)cc2n1`: the cytotoxicity at 10 µM is -0.719%. To `CN(CC(=O)N1CCC(Oc2ccc(C(F)(F)F)cn2)CC1)S(C)(=O)=O` belongs 1.97%; to `CCN1CC2(CC1=O)CN(Cc1cccs1)CCN(C(=O)C(C)C)C2` (stereo unspecified), -13.9%. To `Cc1ccc(C(=O)Nc2c(C(=O)N(C)C)nn(C)c2C)cc1C` belongs 11.8%. To `Cc1noc(C)c1CCC(=O)NCCc1cccs1` belongs -3.11%; to `O=C(Cn1nc(-c2ccc(F)cc2)oc1=O)NCc1ccncc1`, -9.21%; to `CSc1ccc(-c2nc(CN3CCNCC3C)c(C)o2)cc1` (stereo unspecified), -5.58%. Take `CC(C)CCN1Cc2c(C(=O)O)ncn2-c2ccccc2S1(=O)=O`: the cytotoxicity at 10 µM amounted to 6.72%. To `CN1[C@H](Cn2cncn2)C[C@@H]2CN(Cc3cccc(C#N)c3)CC[C@@H]21` belongs -9.78%; to `CCCC(C)(C)NC(=O)CCN1CCOC1=O`, -8.94%; to `COc1ccccc1N1CCN(C(=O)NC(C)c2nncn2C)CC1` (stereo unspecified), -4.23%. `COc1cc(CN2CCCC2)ccc1OC12CCCN(CC1)C2` (stereo unspecified): the cytotoxicity at 10 µM is -2.87%. To `NC(=O)CN(C(=O)c1c[nH]c2ncccc12)C1CCCC1` belongs 0.441%; to `Cc1cc(CN(C)C(=O)CN2CCCCCC2=O)no1`, 7.41%. For the molecule `Cc1ccc(CNc2cc(N3CCCC3CO)ncn2)s1` (stereo unspecified), the cytotoxicity at 10 µM is -2.9%.

As to `Cc1noc(C)c1-c1cc(CC2CCN(C(=O)c3cc[nH]n3)C2)ncn1` (stereo unspecified), the cytotoxicity at 10 µM was -13.4%. To `O=C(c1cccnc1O)N1CCN(CCc2cccs2)CC1` belongs -8.86%.

Take `CCN1CCOC(CNCc2ccccc2OCc2ccncc2)C1` (stereo unspecified): the cytotoxicity at 10 µM was -8.57%. Turning to `O=C(CCN1CCN(c2ccc3nncn3n2)CC1)NC1CCCC1`, the cytotoxicity at 10 µM is -27.5%. On to `Cn1c(Cn2ccnc2)nnc1C1CCN(C(=O)c2ccccn2)CC1`, for which the cytotoxicity at 10 µM is -104%. Turning to `O=S(=O)(c1cn[nH]c1)N1CCCC1c1cc[nH]n1` (stereo unspecified), the cytotoxicity at 10 µM was -23%.

With `Cc1cc(NCCCC(F)(F)F)n2nc(C)cc2n1`, the cytotoxicity at 10 µM came to 0.894%. With `Cc1ccnc(CNC(=O)C2CC(=O)N(CCN(C)C)C2)c1` (stereo unspecified), the cytotoxicity at 10 µM is -5.79%.

In the case of `CC(C)c1ccc(OCCC(=O)N2CCC(CC(N)=O)CC2)cc1`, the cytotoxicity at 10 µM is -14%. For `CC(C)CS(=O)(=O)CCNc1ncccn1`, the cytotoxicity at 10 µM was -2.43%.

`CCc1c(O)nc(SCC(=O)c2ccccc2)n(-c2ccccc2)c1=O`: the cytotoxicity at 10 µM was determined as 3.19%.

`CC(C)(C)n1nc(C(=O)NCC2(C(N)=O)CCOCC2)cc1C1CC1`: the cytotoxicity at 10 µM is -15.9%. To `O=C(c1ccccc1F)N1CCC2(CC1)CC(Oc1ccccn1)CO2` (stereo unspecified) belongs -113%; to `N#CC1(NC(=O)COC(=O)Cn2cccn2)CCCC1`, 8.89%; to `COc1cccc2c1OCC(NC(=O)NC1CCN(C3CC3)CC1)C2` (stereo unspecified), -10.7%. Turning to `Cc1cc(C)n(C2CN(c3nc(-c4ccncc4)nc4c3CCC4)C2)n1`, the cytotoxicity at 10 µM was -33.6%. To `CC(C)c1nccn1C1CCCN(C(=O)c2cc(C(N)=O)cs2)C1` (stereo unspecified) belongs -2.61%; to `CNC(=O)C1Cc2ccccc2CN1CCCc1ccccc1` (stereo unspecified), 4.23%.

`CCn1nc(CC(C)C)cc1C(=O)NCc1c(C)cc(C)nc1OC`: the cytotoxicity at 10 µM worked out at 1.66%. For `c1cnc(NCc2n[nH]c3c2CCN(Cc2cccnc2)C3)nc1`, the cytotoxicity at 10 µM is -7.15%. `NC(=O)CN1CCC(NC(=O)COc2ccc(Cl)c(Cl)c2)CC1`: the cytotoxicity at 10 µM is -8.7%.

On to `Cn1cccc1CN1CCC2(CCCN(C(=O)c3cnccn3)C2)C1` (stereo unspecified), for which the cytotoxicity at 10 µM was -6.36%. To `COc1ccccc1C1(C(=O)N2CCN(CC(C)O)CC2)CC1` (stereo unspecified) belongs -3.51%. Regarding `CSCCC(=O)NCc1cc2n(n1)CCN(C(=O)N(C)C)C2`, the cytotoxicity at 10 µM is -5.77%.

`Cc1cc(CN2CCOC(Cn3nc(C)cc3C)C2)on1` (stereo unspecified): the cytotoxicity at 10 µM was -5.81%.

With `CSc1ccc(C(=O)N2CC(=O)N(CC3CC3)CC(O)C2)cc1` (stereo unspecified), the cytotoxicity at 10 µM amounted to 0.174%.

In the case of `CCN1CCN(C(=O)c2ccc3c(c2)OCC(=O)N3)[C@H]2CS(=O)(=O)C[C@H]21`, the cytotoxicity at 10 µM is -49.6%.
